The target in data set [1] is 11-beta-hydroxysteroid dehydrogenase 1 (Homo sapiens, UniProt P28845). The data set is described as follows: Inhibition of human 11betaHSD1 expressed in CHO cells by cell based assay.
Data set [2] addresses T1, 11-beta-hydroxysteroid dehydrogenase 1 (Mus musculus, UniProt P50172). The data set is described as follows: Inhibition of mouse 11betaHSD1 expressed in CHO cells by cell based assay.
The target of data set [3] is T2, 11-beta-hydroxysteroid dehydrogenase type 2 (Homo sapiens) (UniProt P80365).
T2 sequence (whole entry): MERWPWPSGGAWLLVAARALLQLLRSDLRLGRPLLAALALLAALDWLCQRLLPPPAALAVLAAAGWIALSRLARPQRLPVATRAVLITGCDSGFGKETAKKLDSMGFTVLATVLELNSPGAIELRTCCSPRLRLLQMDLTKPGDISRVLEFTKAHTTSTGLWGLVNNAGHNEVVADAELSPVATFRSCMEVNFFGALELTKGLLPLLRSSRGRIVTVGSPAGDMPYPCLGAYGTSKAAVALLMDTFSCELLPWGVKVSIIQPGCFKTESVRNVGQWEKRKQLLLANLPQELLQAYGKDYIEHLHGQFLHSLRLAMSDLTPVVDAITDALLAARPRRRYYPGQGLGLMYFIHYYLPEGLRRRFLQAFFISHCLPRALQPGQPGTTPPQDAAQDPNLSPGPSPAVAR
Description: Inhibition of 11betaHSD2 at 100 uM by cell based assay.

The nature of data set [4]: Metabolic stability assessed as half life in mouse liver microsomes.
A short description of data set [5]: Metabolic stability assessed as half life in human liver microsomes.
The nature of data set [6]: Clearance in mouse at 2 mg/kg, iv. The data set is classed as ADME, organism-based. Set-up: dose 2 mg/kg, route intravenous. The conditions noted are these: in vivo.
Data set [7] in a line: Oral bioavailability in mouse at 30 mg/kg. The format is ADME, organism-based. The conditions noted are these: in vivo.
Data set [8] concerns Mus musculus. Description: Ex vivo inhibition of 11betaHSD1 in C57BL/6 mouse assessed as conversion of [3H]cortisone to [3H]cortisole in liver at 30 mg/kg, po. The format is functional. The conditions noted are these: C57BL/6, Liver. An outline of the steps: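 Mice dosed orally; sacrificed 5 h after dosing. Liver samples taken and 11β-HSD1 conversion of cortisone to cortisol measured; percent inhibition reported.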

Data set [9] addresses T1, 11-beta-hydroxysteroid dehydrogenase 1. The data set is described as follows: Inhibition of C57BL/6 mouse 11betaHSD1 in presence of human serum.
Data set [10] can be described thus: Cmax in Sprague-Dawley rat at 30 mg/kg, po. The data set is classed as ADME, organism-based. Set-up: dose 30 mg/kg, route oral. As to conditions: in vivo. An outline of the steps:
(§1)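 Oral PK in rats; single dose 30 mg/kg by gavage, formulated in 0.5% methyl cellulose/2% Tween; plasma exposure reported as Cmax (ng/mL) and AUC (ng·h/mL).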

Data set [11] in a line: AUC in Sprague-Dawley rat at 30 mg/kg, po. The data set is classed as ADME, organism-based. The arrangement: dose 30 mg/kg, route oral. The conditions noted are these: plasma. An outline of the steps:
as §1

Data set [12] has as its system Rattus norvegicus. The data set is described as follows: Ex vivo inhibition of 11betaHSD1 in Sprague-Dawley rat assessed as conversion of [3H]cortisone to [3H]cortisole in liver at 30 mg/kg, po after 2 hrs. The data set is classed as functional.
Data set [13] has as its system Rattus norvegicus. Description: Effect on cortisone-induced Sprague-Dawley rat hyperinsulinemia model assessed as reduction in insulin at 60 mg/kg, bid after 7 days. The format is functional. The arrangement: scale not given: the % may be the effect or the level left. An outline of the steps: (§2)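 Male SD rats given cortisone in drinking water (2 mg/mL); inhibitors dosed orally b.i.d. for 7 days. On day 7, body weight, food intake, liquid consumption, plasma glucose and serum insulin were measured; insulin reduction expressed as percent.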

Data set [14] concerns the target 11-beta-hydroxysteroid dehydrogenase 1 (Rattus norvegicus, UniProt P16232). Description: Inhibition of rat 11betaHSD1. Summed up:
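Potency against rat enzyme measured in a cell-based assay using CHO cells expressing rat 11β-HSD1; IC50 reported.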

Data set [15] is filed under the species Rattus norvegicus. Description: Effect on glucose level in cortisone-induced Sprague-Dawley rat hyperinsulinemia model. The data set is classed as functional, organism-based. An outline of the steps: as §2
Data set [16] has as its system Rattus norvegicus. Description: Effect on cortisone-induced Sprague-Dawley rat hyperinsulinemia model assessed as reduction in insulin at 30 mg/kg, bid after 7 days. The format is functional. The arrangement: scale not given: the % may be the effect or the level left. Summed up: as §2
In data set [17] the test system is Mus musculus. Description: Ex vivo inhibition of 11betaHSD1 in C57BL/6 mouse assessed as conversion of [3H]cortisone to [3H]cortisole in liver at 10 mg/kg, po. The format is functional. As to conditions: C57BL/6, Liver.

The text below walks through data of ChEMBL document CHEMBL1155083, “Piperazine sulfonamides as potent, selective, and orally available 11beta-hydroxysteroid dehydrogenase type 1 inhibitors with efficacy in the rat cortisone-induced hyperinsulinemia model” (J Med Chem, 2008).

As usually defined, the IC50 is the concentration that gives 50% inhibition. For orientation: half-life means how long it takes for the measured level to halve. The clearance is the rate of elimination divided by the concentration. For orientation: bioavailability means dose-corrected exposure relative to a reference, in per cent. As a reminder, the inhibition in vivo is how much of the control response was suppressed. A word on the Cmax: it is the highest concentration seen after dosing. As usually defined, the AUC is concentration integrated over time.

Active and inactive are the calls of the source. No cut-off for these calls is given here. Bounds are passed on as bounds.

11-beta-hydroxysteroid dehydrogenase 1 (Rattus norvegicus, UniProt P16232), sequence (P16232 whole entry): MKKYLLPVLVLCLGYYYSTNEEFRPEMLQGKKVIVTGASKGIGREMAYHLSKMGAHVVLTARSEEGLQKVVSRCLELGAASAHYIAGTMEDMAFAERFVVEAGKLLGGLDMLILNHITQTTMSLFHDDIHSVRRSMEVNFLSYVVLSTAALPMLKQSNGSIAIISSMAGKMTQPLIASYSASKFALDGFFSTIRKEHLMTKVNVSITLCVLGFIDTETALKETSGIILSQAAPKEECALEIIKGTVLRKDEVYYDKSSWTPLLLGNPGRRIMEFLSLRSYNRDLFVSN
T1 sequence (P50172 whole entry): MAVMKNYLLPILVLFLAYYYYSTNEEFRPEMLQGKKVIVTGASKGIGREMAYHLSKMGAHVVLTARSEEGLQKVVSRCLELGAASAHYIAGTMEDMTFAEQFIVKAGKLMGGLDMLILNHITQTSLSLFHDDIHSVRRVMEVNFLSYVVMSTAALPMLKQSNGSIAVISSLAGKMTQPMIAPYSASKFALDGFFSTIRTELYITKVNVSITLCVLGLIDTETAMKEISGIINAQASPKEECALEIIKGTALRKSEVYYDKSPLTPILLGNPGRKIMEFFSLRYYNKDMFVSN
11-beta-hydroxysteroid dehydrogenase 1 (Homo sapiens, UniProt P28845), sequence (P28845 whole entry): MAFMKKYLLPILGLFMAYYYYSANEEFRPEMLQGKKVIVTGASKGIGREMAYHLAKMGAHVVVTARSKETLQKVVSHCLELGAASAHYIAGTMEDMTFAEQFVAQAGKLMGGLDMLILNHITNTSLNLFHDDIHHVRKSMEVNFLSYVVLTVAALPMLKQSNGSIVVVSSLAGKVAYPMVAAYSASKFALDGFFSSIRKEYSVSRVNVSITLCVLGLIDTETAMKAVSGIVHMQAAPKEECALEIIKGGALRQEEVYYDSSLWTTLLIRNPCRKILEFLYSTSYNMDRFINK

Turning to `C[C@@H]1CN(c2ncccc2Cl)[C@@H](C)CN1S(=O)(=O)c1ccc(Cl)c(Cl)c1` (relative stereo), the IC50 in data set [1] was determined as 1600 nM; in data set [2], 4700 nM. Besides, in [3], the outcome was inactive. Moreover, the figures for the half-life in [4] and in data set [5] were 2 min and 3 min, respectively.

In the case of `C[C@@H]1CN(c2ccccc2C(F)(F)F)CCN1S(=O)(=O)c1ccc(Cl)c(Cl)c1`, the IC50 in [1] and in [2] was 10 nM throughout. For the same compound, the result in [3] was inactive. Further, the half-life in data set [4] stood at 3 min; in data set [5], 5 min.

As to `C[C@@H]1CN(c2ccc(F)cc2C(F)(F)F)CCN1S(=O)(=O)c1cccc(N2CCC(C(=O)O)C2)c1` (stereo partly drawn), the results for the IC50 in [1], in [2] and in data set [9] were 160 nM, 10 nM and 90 nM, respectively. For the same compound, the clearance in data set [6] turned out to be 55 mL/min/kg. In addition, the bioavailability in [7] was found to be 100%. In data set [8], the inhibition in vivo at 30 mg/kg is 36%. Also, the result in data set [3] was inactive. In data set [4], the half-life is more than 30 min.

As for `C[C@@H]1CN(c2ncccc2Cl)C[C@H](C)N1S(=O)(=O)c1ccc(Cl)c(Cl)c1`, the IC50 in data set [1] was found to be 1300 nM; in data set [2] it was 6900 nM. The outcome in data set [3] was inactive. Also, the figures for the half-life in data set [4] and in data set [5] were 3 min and 6 min, respectively.

Turning to `O=C1CN(c2ncccc2C(F)(F)F)CCN1S(=O)(=O)c1ccc(Cl)c(Cl)c1`, the figures for the IC50 in [1] and in data set [2] were 500 nM and more than 10000 nM, respectively. Further, the result in data set [3] was inactive. Also, the half-life in data set [4] turned out to be 6 min; in data set [5], 2 min.

For `C[C@@H]1CN(c2ccc(F)cc2C(F)(F)F)CCN1S(=O)(=O)c1cccc(N2CCN(C)CC2)c1`, the IC50 in [1] was determined as 21 nM; in data set [2], 12 nM; in [14], 42 nM; in data set [9] it was 28 nM. In data set [6], the clearance was 36 mL/min/kg. Moreover, the bioavailability in data set [7] came out at 79%. The inhibition in vivo at 30 mg/kg was 45% in data set [8] and 32% in [12]. This compound had a Cmax in [10] of 246 ng/mL. Besides, the AUC in data set [11] was 2280 ng·h/mL. The Activity in data set [13] was found to be 11%. In addition, the result in data set [3] and in data set [15] was inactive. In addition, the half-life in data set [4] was determined as 15 min.

Take `O=S(=O)(c1ccc(Cl)c(Cl)c1)N1CCN(c2ccc(F)cc2C(F)(F)F)CC1`: the IC50 was found to be 68 nM in data set [1] and 250 nM in data set [2]. Also, the result in data set [3] was inactive. Also, the half-life worked out at 8 min in data set [4] and 12 min in data set [5].

Regarding `O=S(=O)(c1ccc(Cl)c(Cl)c1)N1CCN(c2ccccc2C(F)(F)F)CC1`, the IC50 in data set [1] came out at 52 nM; in data set [2] it was 420 nM. Moreover, the result in data set [3] was inactive. Also, the half-life in [4] was found to be 3 min; in data set [5] it was 4 min.

Regarding `C[C@@H]1CN(c2ccc(F)cc2C(F)(F)F)CCN1S(=O)(=O)c1cccc(OC(C)(C)C(=O)O)c1`, the IC50 in data set [1] was found to be 300 nM; in data set [2] it was 37 nM; in data set [14] it was 110 nM; in data set [9], 130 nM. For the same compound, the clearance in data set [6] is 25 mL/min/kg. In data set [7], this compound returned a bioavailability of 100%. The inhibition in vivo at 30 mg/kg in data set [8] was 38%; in data set [12], 35%. For the same compound, the Cmax in data set [10] was determined as 9180 ng/mL. This compound also displayed an AUC in data set [11] of 51100 ng·h/mL. The Activity in data set [16] turned out to be 30%. The result in [3] and in data set [15] was inactive. Further, the half-life in [4] was more than 30 min.

On to `C[C@@H]1CN(c2ccc(F)cc2C(F)(F)F)CCN1S(=O)(=O)c1cccc(-n2cncn2)c1`, for which the IC50 in data set [1] was 26 nM; in data set [2] it was 10 nM; in [14], 81 nM; in data set [9], 42 nM. In [6], the clearance was determined as 13 mL/min/kg. For the same compound, the bioavailability in [7] was 34%. In addition, the inhibition in vivo at 10 mg/kg in [17] was determined as 44%. Further, the highest level in data set [10] (Cmax) was 149 ng/mL. In [11], this compound displayed an AUC of 1040 ng·h/mL. For the same compound, in data set [12], the inhibition in vivo at 30 mg/kg is 59%. In addition, the Activity in data set [13] stood at 34%. For the same compound, the outcome in [3] and in data set [15] was inactive. The half-life in data set [4] was 12 min.

On to `C[C@@H]1CN(c2ccc(F)cc2C(F)(F)F)CCN1S(=O)(=O)c1cccc(N2CCC(O)C2)c1` (stereo partly drawn), for which the IC50 in [1] was 10 nM; in data set [2], 13 nM; in data set [14], 13 nM; in data set [9] it was 11 nM. Besides, the clearance in data set [6] amounted to 54 mL/min/kg. In data set [7], this compound returned a bioavailability of 9%. Besides, the inhibition in vivo at 30 mg/kg in data set [8] is 47%; in data set [12], 62%. The Cmax in [10] is 185 ng/mL. For the same compound, the AUC in [11] worked out at 1040 ng·h/mL. Also, the Activity in data set [13] came out at 19%. In addition, the result in data set [3] and in data set [15] was inactive. For the same compound, in [4], the half-life came to 11 min.

Turning to `O=C1CN(S(=O)(=O)c2ccc(Cl)c(Cl)c2)CCN1c1ncccc1C(F)(F)F`, the results for the IC50 in [1] and in data set [2] were 9900 nM and more than 10000 nM, respectively. The result in [3] was inactive. Moreover, the half-life in data set [4] and in [5] was 30 min in each case.

With `O=S(=O)(c1ccc(Cl)c(Cl)c1)N1CCN(c2ncccc2C(F)(F)F)CC1`, the IC50 in data set [1] was found to be 61 nM; in data set [2] it was 190 nM. Also, the outcome in [3] was inactive. Moreover, the half-life in [4] and in data set [5] was 5 min throughout.

Turning to `C[C@@H]1CN(c2ccc(F)cc2C(F)(F)F)CCN1S(=O)(=O)c1cccc(N2CCOCC2)c1`, the IC50 in [1] was 13 nM; in [2], 11 nM; in data set [9], 56 nM. For the same compound, the outcome in [3] was inactive.
